PglD DTNB – blocks C. jejuni PglD acetyltransferase activity. AID 602405. inhibition, % at 12.5 µM. purified PglD enzyme, DTNB colorimetric CoA detection. hit rate 0.098% among 360,000; in the data active = inhibition above about 16%, passing the limit was not always enough
CR mimetic SO – caloric restriction mimetics inhibiting age-related superoxide in yeast. S. cerevisiae aged cells, superoxide DHE fluorescence; hits give low values. superoxide response (% of plate mean), % at 10 µM. hit rate 0.18% among 330,000. AID 2690;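 active = superoxide response under a set limit, about three screen SD below normal, cut at about 65% in these data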;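 note: yeast aged for seven days with compound at 30 °C before DHE staining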
rRNA inh HTS – inhibitors of bacterial rRNA selective over humanized ribosomes; hit rate 1.6% among 350,000; GFP signal change (wild-type ribosome), % (test concentration not listed); AID 720706; E. coli WT GFP vs humanized-ribosome RFP mutants, fluorescence, 24 h; hits give low values; DMSO median 0, no signal -100;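 active = significant combined selectivity score with lowered wild-type GFP, culture density cut under 30%, mutant RFP and density less affected; inactive = any of these conditions unmet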
SUMO Mot1 rescue – blocks SUMOylation pathway, rescuing yeast Mot1-301 growth. growth rescue, % at 18.8 µM. S. cerevisiae Mot1-301 growth rescue, ATP luminescence, 38.5C; percent above DMSO median, 100 means doubled. hit rate 1% among 320,000. AID 2716;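 active = every valid replicate shows activation above 250% relative to neutral control wells; inactive = the rest, any valid replicate at or below 250%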
Cneo AK release – causes C. neoformans cell lysis; adenylate kinase release luminescence, 4 h; normalised: neutral wells 0, clomiphene wells 100; lysis activity, % at 15 µM; AID 651654; hit rate 0.2% among 360,000;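 active = mean lysis activity across replicates of at least 80%, whatever share of replicates individually reach that level; inactive = mean lysis activity below 80%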
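Signal: Adenylate kinase release luminescence | Assay system: Log-phase Cryptococcus neoformans yeast cells | Input: Cells at 5 × 10^6 per mL | Buffer or medium: Fresh YPD growth medium | Compound: Single dose | Schedule: Static 4 h at 37 °C with compound, 1 h detection | Controls: Clomiphene | Read-out: Luminescence rise reflecting yeast cell lysis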
Large screens that a line does not name were inactive; ! = repeats disagree. In the library only some 2.2% were active in any assay of this set; here they are far more common.

COc1ccc(C#Cc2ccc([C@H]3[C@@H](CO)N4CCCCN(C(=O)Cc5ccncc5)C[C@@H]34)cc2)cc1	none (no result: CR mimetic SO, SUMO Mot1 rescue)
FC(F)(F)CN1C[C@@H]2C(c3ccc(Br)cc3)[C@H](C1)N2CC1CC1 (stereo partly specified)	none (no result: PglD DTNB, CR mimetic SO, SUMO Mot1 rescue, Cneo AK release)
C=CCN1[C@@H]2CN(C(=O)NC(C)C)C[C@H]1C2c1ccc(Br)cc1 (stereo partly specified)	none (no result: PglD DTNB, CR mimetic SO, SUMO Mot1 rescue, Cneo AK release)
Oc1ccccc1-[n+]1c(-c2ccccc2)cc(-c2ccccc2)c(O)c1-c1ccccc1	SUMO Mot1 rescue 366
O=C(COC(=O)c1ccc(O)cc1)Nc1ccc(Cl)cc1C(=O)c1ccccc1	rRNA inh HTS -43 (no result: PglD DTNB, Cneo AK release)
Cc1nc(Cl)sc1C(=O)Nc1ccc2ccccc2c1	rRNA inh HTS -31 (no result: PglD DTNB, Cneo AK release)
C[CH2][Hg][S]c1ccccc1C(=O)O	SUMO Mot1 rescue 355 (no result: rRNA inh HTS)
CCCC(=O)NC(Oc1ccccc1Cl)C(Cl)(Cl)Cl (stereo unspecified)	rRNA inh HTS -20 (no result: PglD DTNB, Cneo AK release)
Cc1c(N=Nc2c(O)[nH]c(=S)[nH]c2=O)c(=O)n(-c2ccccc2)n1C	none (no result: rRNA inh HTS)
O=C(O)C1C2c3ccccc3C(c3ccccc32)C1C(=O)Nc1ccccc1 (stereo unspecified)	none
CCCC/C(=N/O)c1c(C)[nH]c2ccccc12	none (no result: PglD DTNB, Cneo AK release)
ClC1C(Cl)C(Cl)C(Cl)C(Cl)C1Cl (stereo unspecified)	SUMO Mot1 rescue 331!
O=C(Cc1cccnc1)N1CCCCN2[C@@H](CO)[C@H](c3ccc(C#CC4CC4)cc3)[C@@H]2C1	none (no result: CR mimetic SO, rRNA inh HTS, SUMO Mot1 rescue)
CCCCn1nnnc1C(CCSC)N1CCC(n2c(=O)[nH]c3ccccc32)CC1 (stereo unspecified)	none (no result: CR mimetic SO, SUMO Mot1 rescue)
O=C(c1ccc(Cl)cc1)C1CCCN(Cc2ccc3nonc3c2)C1 (stereo unspecified)	rRNA inh HTS -28
O=Cc1cn(CCCOc2ccccc2)c2ccccc12	rRNA inh HTS -49 (no result: PglD DTNB, Cneo AK release)
COC(=O)C1C(O)C(C)C(O)C(C)/C=C\C=C(/C)C(=O)Nc2c(C)c(OC(C)=O)c3c(c2O)C(=O)C(C)=C2OCOC(=C23)/C(C)=C/C(C)(O)C(O)C(C)C1O (stereo unspecified)	rRNA inh HTS -17
NC(Cc1nc2ccccc2[nH]1)c1ccc(Cl)cc1 (stereo unspecified)	rRNA inh HTS -45
COc1ccc(OCC(=O)N2CCN(Cc3ccc4c(c3)OCO4)CC2)cc1	none
COc1ccc(C#Cc2ccc([C@@H]3[C@@H](CO)N4CCCCN(C(=O)Cc5ccncc5)C[C@@H]34)cc2)cc1	none (no result: CR mimetic SO, SUMO Mot1 rescue)
Fc1ccc(CN2CC3NC(C2)C3c2ccc(Br)cc2)cc1 (stereo unspecified)	none (no result: PglD DTNB, CR mimetic SO, SUMO Mot1 rescue, Cneo AK release)
CC=Cc1ccc2n(c1=O)C[C@@H]1[C@@H](CO)[C@H](C(=O)O)[C@H]2N1S(=O)(=O)c1ccccc1F (mixture of isomers)	none (no result: CR mimetic SO, SUMO Mot1 rescue)
CN(C)c1ccc(/C=C2/C(=O)NC(=O)N(Cc3ccco3)C2=O)cc1	SUMO Mot1 rescue 383 (no result: rRNA inh HTS)
COc1ccccc1N1CCN(Cc2ccccc2Cl)CC1	none (no result: rRNA inh HTS)
CCC1(O)CCC2C3CCC4=CC(=O)CCC4C3CCC21CC (stereo unspecified)	none (no result: CR mimetic SO, SUMO Mot1 rescue)
C[C@@H]1C[C@@H]([C@H](O)CC2CC(=O)NC(=O)C2)C(=O)[C@@H](C)C1	none
C#CC1(O)C=CC2C3CCC4=CC(=O)CCC4C3CCC21CC (stereo unspecified)	rRNA inh HTS -20
FC(F)(F)CN1C[C@@H]2C(c3ccccc3)[C@H](C1)N2CC1CC1 (stereo partly specified)	none (no result: PglD DTNB, CR mimetic SO, SUMO Mot1 rescue, Cneo AK release)
Oc1ccc(-[n+]2c(-c3ccccc3)cc(-c3ccccc3)cc2-c2ccccc2)cc1	none
CCOc1ccc2nc(N=Nc3c(O)[nH]c(=S)[nH]c3=O)sc2c1	rRNA inh HTS -34 (no result: PglD DTNB, Cneo AK release)
O=C(O)[C@H]1[C@H](CO)[C@H]2Cn3c(ccc(-c4ccncc4)c3=O)[C@@H]1N2C(=O)C1CCCC1	none (no result: PglD DTNB, CR mimetic SO, SUMO Mot1 rescue, Cneo AK release)
COc1ccc(OCC(=O)N2CCN(Cc3ccc(SC)cc3)CC2)cc1	SUMO Mot1 rescue 262
CCCC(=O)NC(Oc1ccc(Cl)cc1Cl)C(Cl)(Cl)Cl (stereo unspecified)	none (no result: PglD DTNB, Cneo AK release)
C[C@]12CCC(=O)C=C1CC[C@@H]1[C@@H]2CC[C@]2(C)C(=O)CC[C@@H]12	none
O=C(O)[C@@H]1[C@@H](CO)[C@@H]2Cn3c(ccc(-c4ccncc4)c3=O)[C@H]1N2S(=O)(=O)c1ccccc1F	none (no result: CR mimetic SO, SUMO Mot1 rescue)
C=CCN1[C@@H]2CN(S(C)(=O)=O)C[C@H]1C2c1ccccc1 (stereo partly specified)	none (no result: PglD DTNB, CR mimetic SO, SUMO Mot1 rescue, Cneo AK release)
NC(Cc1ccccc1)c1nc2ccccc2[nH]1 (stereo unspecified)	none
CCCCCCC(=O)N/N=C/c1c(O)n(C(C)CC)c(=S)[nH]c1=O (stereo unspecified)	rRNA inh HTS -23
COc1ccc(-c2cc(=O)c3c(OC)c(OC)c(OC)cc3o2)cc1	rRNA inh HTS -30
CCC(=O)N1[C@@H]2c3ccc(C4=CCCC4)c(=O)n3C[C@H]1[C@H](CO)[C@H]2C(=O)OC	none (no result: CR mimetic SO, SUMO Mot1 rescue)
CCOc1ccc2nc(N=Nc3c(O)[nH]c(=O)[nH]c3=O)sc2c1	rRNA inh HTS -20
O=C(c1ccc(Cl)cc1)C1CCCN(Cc2cccc3cccnc23)C1 (stereo unspecified)	rRNA inh HTS -23
COc1ccc(-c2cc(=Nc3ccccc3)c3cc(C)ccc3o2)cc1	none
CCCCn1nnnc1C(C1CC1)N1CCC(n2c(=O)[nH]c3ccccc32)CC1 (stereo unspecified)	rRNA inh HTS -20 (no result: CR mimetic SO, SUMO Mot1 rescue)
COc1ccc(C(O)(c2cncnc2)C2CC2)cc1 (stereo unspecified)	none (no result: PglD DTNB, CR mimetic SO, rRNA inh HTS, SUMO Mot1 rescue)
CC(C)COC(=O)c1ccccc1C(=O)OCC(C)C	none
C[C@]12CCC3C(CC[C@H]4[C@@H](O)[C@H](O)CC[C@]34C)C1CCC2=O (stereo partly specified)	rRNA inh HTS -22 (no result: CR mimetic SO, SUMO Mot1 rescue)
COC(=O)C[C@@H]1CC[C@H]2NC[C@@H](O)COC[C@@H]2O1	none (no result: CR mimetic SO, SUMO Mot1 rescue)
Cc1nn(Cc2ccccc2)c(C)c1C(=O)OCC(=O)Nc1cccc(S(N)(=O)=O)c1	rRNA inh HTS -22 (no result: PglD DTNB, Cneo AK release)
CCCCC/C(=N/O)c1c(C)[nH]c2ccccc12	rRNA inh HTS -21 (no result: PglD DTNB, Cneo AK release)
COc1ccc(C#Cc2ccc([C@H]3[C@H](CO)N4CCCCN(C(=O)Cc5cccnc5)C[C@@H]34)cc2)cc1	none (no result: CR mimetic SO, SUMO Mot1 rescue)
C[C@]12CCC(=O)C=C1CC[C@@H]1C2CC[C@]2(C)C(=O)CCC12 (stereo partly specified)	rRNA inh HTS -38
CC(=O)OC1(C)CC(C)C(=O)C(C(O)CC2CC(=O)NC(=O)C2)C1 (stereo unspecified)	Cneo AK release 98 (no result: CR mimetic SO, rRNA inh HTS, SUMO Mot1 rescue)
CCOc1ccc(NC(=O)C2C3c4ccccc4C(c4ccccc43)C2C(=O)O)cc1 (stereo unspecified)	rRNA inh HTS -34 (no result: PglD DTNB, Cneo AK release)
COc1cccc(OC)c1C1=NCC(=O)Nc2c1oc1ccc(Br)cc21	rRNA inh HTS -28
CSc1ccc(C(=O)C2CCCN(Cc3cnc(SC)nc3)C2)cc1 (stereo unspecified)	SUMO Mot1 rescue 305

Screens: PubChem, several laboratories
